Here are results for eight compounds from ChEMBL document CHEMBL1148016, “Synthesis of 1,3-diphenyl-2-propen-1-one derivatives and evaluation of their biological activities” (Bioorg Med Chem, 2007).

Structures are written as SMILES. Calls of active or inactive are those of the source. No cut-off for these calls is given here.

In general, IC50 refers to the concentration at which inhibition is half-maximal. High values mean weaker potency in that assay, low ones greater potency in that assay.

A short description of test [1]: DPPH radical scavenging activity. Type of test: functional. The method, boiled down: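 Compound mixed with 0.1 mM acetic acid buffer and warmed to 25 °C for 5 min, then 0.2 mM DPPH in ethanol added. Absorbance read at 517 nm after 30 min. Scavenging rate (%) = {1 − (A − C)/B} × 100, with sample, colour-contrast and blank absorbances. 50% scavenging concentration calculated from the scavenging rate.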
(Loss of DPPH colour is used to gauge radical scavenging.)

In the next test the test system is Microglia. Kind of test: Suppression of LPS-induced NO production in Sprague-Dawley rat microglia after 24 hrs. Type of test: functional, cell-based. In a few lines: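 Primary microglia from postnatal day-1 Sprague–Dawley rat cortex, grown 10–14 days in MEM/10% FBS, detached by shaking and replated. Cells given LPS 1 µg/mL with compound (1, 5, 10, 20 µM) for 24 h at 37 °C. Supernatant nitrite measured by Griess reaction at 540 nm. Three independent experiments in triplicate.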

Test [2] has as its system Cortical neurone. Kind of test: Inhibition of glutamate-induced neurotoxicity in mouse cortical neurons assessed as cell death at 10 uM after 24 hrs relative to NMDA. Type of test: functional. In a few lines: (§1)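 Mixed cortical neuron/glia cultures from fetal day-15 mouse cortex, on poly-D-lysine/laminin. Cytosine arabinoside 10 uM from DIV 6. Cultures exposed in serum-free MEM to 60 µM glutamate plus compound for 24 h at 37 °C. Viability by WST-1 (1:10, 2 h, 37 °C), read at 450 nm with 650 nm reference and normalized to untreated wells. Three independent experiments in triplicate.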

The test system of test [3] is Cortical neurone. Kind of test: Inhibition of glutamate-induced neurotoxicity in mouse cortical neurons assessed as cell death at 5 uM after 24 hrs relative to NMDA. Type of test: functional. The method, boiled down: as §1

`COc1cc(/C=C/C(=O)c2ccc(C(F)(F)F)cc2)ccc1O` gave an IC50 in test [1] of 43.8 µM. The outcome in the test with Microglia was Active.

`COc1cc(/C=C/C(=O)c2ccc(OC)c(F)c2)ccc1O` came in with an IC50 in test [1] of 52.5 µM. In addition, the outcome with Microglia was Active.

For `COc1cc(/C=C/C(=O)c2c(O)c3ccccc3oc2=O)ccc1O`, it took 52.5 µM to reach half-maximal inhibition in test [1] (IC50). Further, the outcome with Cortical neurone [2], with Cortical neurone [3] and in the test on Microglia was Active.

`COc1cc(/C=C/C(=O)c2ccc([Si](C)(C)C)cc2)ccc1O` had an IC50 in test [1] of 52.8 µM. Moreover, the result in the test with Microglia was Active.

In test [1], `COc1cc(/C=C/C(=O)c2ccc3c(c2)OCO3)ccc1O` had a 50% inhibitory concentration (IC50) of 46 µM. The outcome with Cortical neurone [2], in the test on Cortical neurone [3] and with Microglia was Active.

`COc1cc(/C=C/C(=O)c2cc(F)c(F)c(F)c2)ccc1O` showed a 50% inhibitory concentration (IC50) in test [1] of 53.2 µM. Besides, the outcome in the test with Cortical neurone [2], in the test on Cortical neurone [3] and in the test on Microglia was Active.

Take `COc1cc(/C=C/C(=O)c2c(O)c3ccccc3oc2=O)ccc1O[Si](C)(C)C(C)(C)C`: inhibition in test [1] was half-maximal at 45.5 µM (IC50). For the same compound, the result in the test with Microglia was Active.

Take `COc1cc(/C=C/C=O)ccc1O` [CONIFERYL ALDEHYDE]: 64.6 µM corresponded to half-maximal inhibition in test [1] (IC50). This counts as double-digit micromolar.
